According to ChEMBL document CHEMBL4219031, “Identification and Characterization of Von Hippel-Lindau-Recruiting Proteolysis Targeting Chimeras (PROTACs) of TANK-Binding Kinase 1” (J Med Chem, 2018):
Blank lines part the entries; values can stand above or below the compound they belong to. The source made the active and inactive calls. No cut-off for these calls is given here.

Assays:
[1] = molecular target: T1, von Hippel-Lindau disease tumor suppressor/Serine/threonine-protein kinase TBK1 (Homo sapiens, UniProt Q9UHD2+P40337); assay: Induction of VHL-mediated TBK1 degradation in human Panc02.13 cells at 0.1 to 1 uM after 16 hrs by Western blot method; format: cell-based
How it was run: (§1)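 Panc02.13 cells grown in RPMI-1640 with 15% FBS and 10 units/mL human recombinant insulin, exposed to compound for 16 h. For phospho-IRF3 read-out, TLR3 agonist Poly I:C added for the final 3 h. Cells lysed in RIPA buffer with protease/phosphatase inhibitors, lysates clarified at 16,000g, run on SDS-PAGE and immunoblotted for TBK1, pIRF3 and GAPDH.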
Target sequence in this assay (P40337 whole entry, looked up, one chain of several): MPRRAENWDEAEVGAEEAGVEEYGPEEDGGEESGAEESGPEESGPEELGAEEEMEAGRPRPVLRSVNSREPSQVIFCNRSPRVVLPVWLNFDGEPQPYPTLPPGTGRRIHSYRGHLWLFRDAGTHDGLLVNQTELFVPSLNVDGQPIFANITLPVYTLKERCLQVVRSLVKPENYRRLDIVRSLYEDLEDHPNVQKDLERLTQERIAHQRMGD

[2] = molecular target: von Hippel-Lindau disease tumor suppressor/Elongin-C/Elongin-B/HIF1A (Homo sapiens, UniProt P40337+Q15369+Q15370+Q16665); assay: Inhibition of His-tagged VHL/elongin B/elongin C (unknown origin) interaction with HIF1alpha preincubated for 10 mins followed by fluorescin labelled HIF1alpha peptide addition measured after 2 hrs by fluorescence polarization assay; format: protein-complex assay
Chain of von Hippel-Lindau disease tumor suppressor/Elongin-C/Elongin-B/HIF1A (P40337 whole entry, looked up): as the sequence (P40337 whole entry, looked up, one chain of several) above
Chain of von Hippel-Lindau disease tumor suppressor/Elongin-C/Elongin-B/HIF1A (Q15369 whole entry, looked up): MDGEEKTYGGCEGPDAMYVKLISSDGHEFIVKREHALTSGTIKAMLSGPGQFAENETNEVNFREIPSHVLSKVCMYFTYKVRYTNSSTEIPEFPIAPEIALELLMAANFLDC
Chain of von Hippel-Lindau disease tumor suppressor/Elongin-C/Elongin-B/HIF1A (Q15370 whole entry, looked up): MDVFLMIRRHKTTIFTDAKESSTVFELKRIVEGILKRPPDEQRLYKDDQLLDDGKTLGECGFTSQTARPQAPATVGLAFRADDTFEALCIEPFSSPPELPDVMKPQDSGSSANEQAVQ
Chain of von Hippel-Lindau disease tumor suppressor/Elongin-C/Elongin-B/HIF1A (Q16665 whole entry, looked up): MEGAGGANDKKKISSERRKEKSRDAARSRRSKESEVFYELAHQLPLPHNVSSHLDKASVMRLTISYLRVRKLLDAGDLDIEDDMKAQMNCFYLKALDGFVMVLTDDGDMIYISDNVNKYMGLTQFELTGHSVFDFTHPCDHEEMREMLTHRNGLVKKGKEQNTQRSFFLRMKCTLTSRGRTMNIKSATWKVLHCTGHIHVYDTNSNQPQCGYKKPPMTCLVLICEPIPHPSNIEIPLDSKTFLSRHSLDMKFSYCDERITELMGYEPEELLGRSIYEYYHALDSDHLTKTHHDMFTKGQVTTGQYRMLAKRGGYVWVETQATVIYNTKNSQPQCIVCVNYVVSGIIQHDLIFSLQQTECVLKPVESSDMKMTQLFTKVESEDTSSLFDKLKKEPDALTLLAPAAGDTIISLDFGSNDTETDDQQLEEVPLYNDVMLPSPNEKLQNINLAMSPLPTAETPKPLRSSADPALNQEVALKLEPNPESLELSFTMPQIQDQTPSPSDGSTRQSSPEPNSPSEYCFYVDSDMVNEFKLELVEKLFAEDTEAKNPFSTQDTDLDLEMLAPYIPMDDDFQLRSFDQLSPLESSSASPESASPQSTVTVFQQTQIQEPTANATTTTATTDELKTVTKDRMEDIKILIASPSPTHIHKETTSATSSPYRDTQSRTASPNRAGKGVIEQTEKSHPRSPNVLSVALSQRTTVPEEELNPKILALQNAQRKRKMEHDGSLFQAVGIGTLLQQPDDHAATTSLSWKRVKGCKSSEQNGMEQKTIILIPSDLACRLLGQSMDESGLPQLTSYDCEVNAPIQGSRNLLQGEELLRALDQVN
How it was run: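 VHL coexpressed and copurified with Elongin B and C (VCB). Compound preincubated 10 min with VHL in 50 mM Tris pH 7.5, 200 mM NaCl, 2 mM DTT, 1% DMSO. Polarization converted to percent binding against control wells; IC50 from four-parameter fit.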

[3] = molecular target: T2, Serine/threonine-protein kinase TBK1 (Homo sapiens, UniProt Q9UHD2); assay: Binding affinity to human full length wild-type TBK1 expressed in mammalian expression system
T2 sequence (Q9UHD2 whole entry): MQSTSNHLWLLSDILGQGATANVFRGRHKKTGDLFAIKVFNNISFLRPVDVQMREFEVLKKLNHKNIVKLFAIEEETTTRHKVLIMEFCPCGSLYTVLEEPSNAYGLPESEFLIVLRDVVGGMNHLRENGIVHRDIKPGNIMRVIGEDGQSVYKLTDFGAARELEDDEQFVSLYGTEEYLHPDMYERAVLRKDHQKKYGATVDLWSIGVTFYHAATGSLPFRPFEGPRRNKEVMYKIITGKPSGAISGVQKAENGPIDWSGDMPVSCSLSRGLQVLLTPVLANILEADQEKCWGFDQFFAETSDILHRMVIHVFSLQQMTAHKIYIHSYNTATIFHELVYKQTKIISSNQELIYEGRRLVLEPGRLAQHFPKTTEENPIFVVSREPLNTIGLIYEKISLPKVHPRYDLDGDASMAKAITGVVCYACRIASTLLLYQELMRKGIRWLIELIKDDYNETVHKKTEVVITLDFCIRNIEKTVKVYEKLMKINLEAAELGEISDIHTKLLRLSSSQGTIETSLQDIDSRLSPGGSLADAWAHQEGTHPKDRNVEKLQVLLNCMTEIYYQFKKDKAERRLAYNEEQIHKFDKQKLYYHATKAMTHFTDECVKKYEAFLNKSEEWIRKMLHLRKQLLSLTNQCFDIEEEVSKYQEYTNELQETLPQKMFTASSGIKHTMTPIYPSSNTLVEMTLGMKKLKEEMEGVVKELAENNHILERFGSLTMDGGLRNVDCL

[4] = molecular target: T3, Serine/threonine-protein kinase TBK1 (Homo sapiens) (UniProt Q9UHD2); assay: Antagonist activity at TBK1 in human Panc02.13 cells assessed as decrease in Poly(I:C)-induced IRF3 phosphorylation preincubated for 16 hrs followed by Poly I:C addition measured after 3 hrs by Western blot method; format: cell-based; how it was run: as §1
T3 sequence (whole entry): T2 sequence (Q9UHD2 whole entry)

[5] = molecular target: T1, von Hippel-Lindau disease tumor suppressor/Serine/threonine-protein kinase TBK1; assay: Induction of VHL-mediated TBK1 degradation in human Panc02.13 cells assessed as decrease in Poly(I:C)-induced in IRF3 phosphorylation at 100 nM preincubated for 16 hrs followed by Poly I:C addition measured after 3 hrs by Western blot method; format: cell-based; how it was run: as §1
Target sequence in this assay (P40337 whole entry, looked up, one chain of several): as the sequence (P40337 whole entry, looked up, one chain of several) above

[6] = molecular target: T1, von Hippel-Lindau disease tumor suppressor/Serine/threonine-protein kinase TBK1; assay: Induction of VHL-mediated TBK1 degradation in human A549 cells harboring K-Ras mutant at 100 nM after 16 hrs by Western blot method; format: cell-based
Target sequence in this assay (P40337 whole entry, looked up, one chain of several): as above

[7] = molecular target: T1, von Hippel-Lindau disease tumor suppressor/Serine/threonine-protein kinase TBK1; assay: Induction of VHL-mediated TBK1 degradation in human H2110 cells harboring wild-type K-Ras at 100 to 300 nM after 16 hrs by Western blot method; format: cell-based
Target sequence in this assay (P40337 whole entry, looked up, one chain of several): as above

[8] = molecular target: T1, von Hippel-Lindau disease tumor suppressor/Serine/threonine-protein kinase TBK1; assay: Induction of VHL-mediated TBK1 degradation in human HCC827 cells harboring wild-type K-Ras at 100 to 300 nM after 16 hrs by Western blot method; format: cell-based
Target sequence in this assay (P40337 whole entry, looked up, one chain of several): as above

[9] = molecular target: T1, von Hippel-Lindau disease tumor suppressor/Serine/threonine-protein kinase TBK1; assay: Induction of VHL-mediated TBK1 degradation in human H1792 cells harboring K-Ras mutant at 100 to 300 nM after 16 hrs by Western blot method; format: cell-based
Target sequence in this assay (P40337 whole entry, looked up, one chain of several): as above

[10] = molecular target: T1, von Hippel-Lindau disease tumor suppressor/Serine/threonine-protein kinase TBK1; assay: Induction of VHL-mediated TBK1 degradation in human Panc02.13 cells after 16 hrs by Western blot method; format: cell-based
How it was run: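 For phospho-IRF3 read-out, TLR3 agonist Poly I:C added for the final 3 h. Cells lysed in RIPA buffer with protease/phosphatase inhibitors, lysates clarified at 16,000g, run on SDS-PAGE and immunoblotted for TBK1, pIRF3 and GAPDH.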
Target sequence in this assay (P40337 whole entry, one chain of several): as the sequence (P40337 whole entry, looked up, one chain of several) above

[11] = test system: NCI-H23; assay: Antiproliferative activity against human H23 cells harboring K-Ras mutant at 10 uM after 72 hrs by CellTiter-Glo assay; format: functional, cell-based
How it was run: (§2)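 Lung cancer lines seeded at 5000 cells/well; after 24 h, compound added as 3-fold dilutions (10 μM top final concentration, 0.1% DMSO final). Incubated 72 h, then viability read by CellTiter-Glo luminescence.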

[12] = molecular target: T1, von Hippel-Lindau disease tumor suppressor/Serine/threonine-protein kinase TBK1; assay: Induction of VHL-mediated TBK1 degradation in human Panc02.13 cells at 100 nM after 16 hrs by Western blot method; format: cell-based; how it was run: as §1
[13] = test system: NCI-H1792; assay: Antiproliferative activity against human NCI-H1792 cells harboring K-Ras mutant at 10 uM after 72 hrs by CellTiter-Glo assay; format: functional, cell-based; how it was run: as §2
[14] = molecular target: T1, von Hippel-Lindau disease tumor suppressor/Serine/threonine-protein kinase TBK1; assay: Induction of VHL-mediated TBK1 degradation in human Panc02.13 cells at 100 nM after 16 hrs in presence of proteosome inhibitor carfilzomib by Western blot method; format: cell-based; how it was run: as §1
[15] = molecular target: von Hippel-Lindau disease tumor suppressor/Inhibitor of nuclear factor kappa-B kinase subunit epsilon (Homo sapiens) (UniProt Q14164+P40337); assay: Induction of VHL-mediated IKKepsilon degradation in human Panc02.13 cells up to 3 uM after 16 hrs by Western blot method; format: cell-based
Chain of von Hippel-Lindau disease tumor suppressor/Inhibitor of nuclear factor kappa-B kinase subunit epsilon (Homo sapiens) (P40337 whole entry, looked up): as the sequence (P40337 whole entry, looked up, one chain of several) above
Chain of von Hippel-Lindau disease tumor suppressor/Inhibitor of nuclear factor kappa-B kinase subunit epsilon (Homo sapiens) (Q14164 whole entry, looked up): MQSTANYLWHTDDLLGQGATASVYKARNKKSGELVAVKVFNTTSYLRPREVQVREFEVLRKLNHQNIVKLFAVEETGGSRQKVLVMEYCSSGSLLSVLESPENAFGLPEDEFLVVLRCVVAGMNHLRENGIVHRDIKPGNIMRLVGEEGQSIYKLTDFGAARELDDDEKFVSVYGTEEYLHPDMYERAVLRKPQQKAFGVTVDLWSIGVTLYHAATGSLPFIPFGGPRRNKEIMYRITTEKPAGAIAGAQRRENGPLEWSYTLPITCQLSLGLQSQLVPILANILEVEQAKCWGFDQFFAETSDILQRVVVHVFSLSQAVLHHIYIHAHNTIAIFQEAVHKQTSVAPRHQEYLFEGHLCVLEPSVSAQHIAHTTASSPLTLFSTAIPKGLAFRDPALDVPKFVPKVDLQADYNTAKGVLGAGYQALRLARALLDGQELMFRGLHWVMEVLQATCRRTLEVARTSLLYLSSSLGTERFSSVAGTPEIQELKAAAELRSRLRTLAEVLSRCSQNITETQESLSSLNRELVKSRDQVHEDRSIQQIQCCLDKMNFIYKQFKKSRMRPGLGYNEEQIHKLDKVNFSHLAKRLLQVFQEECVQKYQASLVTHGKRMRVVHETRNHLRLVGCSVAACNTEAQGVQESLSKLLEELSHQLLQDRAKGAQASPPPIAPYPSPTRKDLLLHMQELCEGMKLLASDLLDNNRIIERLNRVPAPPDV

[16] = test system: HCC827; assay: Antiproliferative activity against human HCC827 cells harboring wild-type K-Ras at 10 uM after 72 hrs by CellTiter-Glo assay; format: functional, cell-based; how it was run: as §2
[17] = molecular target: T1, von Hippel-Lindau disease tumor suppressor/Serine/threonine-protein kinase TBK1; assay: Induction of VHL-mediated TBK1 degradation in human Panc02.13 cells after 16 hrs by Western blot method relative to control; format: cell-based; how it was run: as §1
[18] = test system: A549; assay: Antiproliferative activity against human A549 cells harboring K-Ras mutant at 10 uM after 72 hrs by CellTiter-Glo assay; format: functional, cell-based; how it was run: as §2
[19] = species on record: Homo sapiens; assay: Antiproliferative activity against human NCI-H2110 cells harboring wild-type K-Ras at 10 uM after 72 hrs by CellTiter-Glo assay; format: functional, cell-based; how it was run: as §2
[20] = molecular target: T1, von Hippel-Lindau disease tumor suppressor/Serine/threonine-protein kinase TBK1; assay: Induction of VHL-mediated TBK1 degradation in human H23 cells harboring K-Ras mutant at 100 to 300 nM after 16 hrs by Western blot method; format: cell-based
[21] = molecular target: T1, von Hippel-Lindau disease tumor suppressor/Serine/threonine-protein kinase TBK1; assay: Induction of VHL-mediated TBK1 degradation in human Panc02.13 cells at 100 nM after 16 hrs in presence of (2S,4R)-1-((S)-2-acetamido-3,3-dimethylbutanoyl)-4-hydroxy-N-(4-(4-methylthiazol-5-yl)benzyl)pyrrolidine-2-carboxamide by Western blot method; format: cell-based; how it was run: as §1
[22] = molecular target: T1, von Hippel-Lindau disease tumor suppressor/Serine/threonine-protein kinase TBK1; assay: Induction of VHL-mediated TBK1 degradation in human Panc02.13 cells at 1 uM after 16 hrs by Western blot method; format: cell-based
How it was run: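 Panc02.13 cells grown in RPMI-1640 with 15% FBS and 10 units/mL human recombinant insulin; compound exposure 16 h, with TLR3 agonist Poly I:C added for the final 3 h. Cells lysed in RIPA buffer with protease and phosphatase inhibitors, lysates clarified at 16,000g for 10 min, resolved by SDS-PAGE and immunoblotted for TBK1, with GAPDH as loading control.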

- Activity [1]: inactive
- IC50 [2]: > 100000 nM
- Kd [3]: 5.9 nM
- inhibition [4]: Active
Structure (SMILES): Cc1ncsc1-c1ccc(CNC(=O)[C@@H]2C[C@H](O)CN2C(=O)[C@@H](NC(=O)COCCCOCCCCOCCCOc2ccc(Nc3ncc(Br)c(NCCCN(C)C(=O)C4CCC4)n3)cc2)C(C)(C)C)cc1

- Activity [5]: Active
- Activity [6]: Active
- Activity [7]: Active
- Activity [8]: Active
- Activity [9]: Active
- DC50 [10]: 9 to 12 nM
- Activity [12]: Active
- IC50 [2]: 4900 nM
- Activity [14]: inactive
- Activity [15]: inactive
- Emax [17]: 96%
- Activity [20]: Active
- Activity [21]: inactive
Structure (SMILES): Cc1ncsc1-c1ccc(CNC(=O)[C@@H]2C[C@@H](O)CN2C(=O)[C@@H](NC(=O)COCCCOCCCCOCCCOc2ccc(Nc3ncc(Br)c(NCCCN(C)C(=O)C4CCC4)n3)cc2)C(C)(C)C)cc1
- Activity [11]: inactive
- Activity [13]: inactive
- Activity [16]: inactive
- Activity [18]: inactive
- Activity [19]: inactive

- DC50 [10]: 44 nM
- IC50 [2]: 5500 nM
- Emax [17]: 88%
Structure (SMILES): Cc1ncsc1-c1ccc(CNC(=O)[C@@H]2C[C@@H](O)CN2C(=O)[C@@H](NC(=O)COCCCOCCCCOCCCOc2ccc(Nc3ncc(Br)c(NCCCN(C)C(=O)C4CCC4)n3)cc2)C(C)C)cc1

- Activity [22]: inactive
- DC50 [10]: > 1000 nM
- Kd [3]: 1.3 nM
Structure (SMILES): CCOc1ccc(Nc2ncc(Br)c(NCCCN(C)C(=O)C3CCC3)n2)cc1
